Columns and labels:
[1] = Toxicity in female rat assessed as effect on clinical observation at 250 mg/kg/day, po administered once daily via gavage for 14 days; format: organism-based; conditions: in vivo, 336 h
[2] = target: T1, CYP2C8 (Homo sapiens, UniProt P10632); assay: Inhibition of CYP2C8 (unknown origin) at 10 uM using paclitaxel as substrate relative to control; format: ADME; conditions: probe paclitaxel
T1 sequence (P10632 whole entry): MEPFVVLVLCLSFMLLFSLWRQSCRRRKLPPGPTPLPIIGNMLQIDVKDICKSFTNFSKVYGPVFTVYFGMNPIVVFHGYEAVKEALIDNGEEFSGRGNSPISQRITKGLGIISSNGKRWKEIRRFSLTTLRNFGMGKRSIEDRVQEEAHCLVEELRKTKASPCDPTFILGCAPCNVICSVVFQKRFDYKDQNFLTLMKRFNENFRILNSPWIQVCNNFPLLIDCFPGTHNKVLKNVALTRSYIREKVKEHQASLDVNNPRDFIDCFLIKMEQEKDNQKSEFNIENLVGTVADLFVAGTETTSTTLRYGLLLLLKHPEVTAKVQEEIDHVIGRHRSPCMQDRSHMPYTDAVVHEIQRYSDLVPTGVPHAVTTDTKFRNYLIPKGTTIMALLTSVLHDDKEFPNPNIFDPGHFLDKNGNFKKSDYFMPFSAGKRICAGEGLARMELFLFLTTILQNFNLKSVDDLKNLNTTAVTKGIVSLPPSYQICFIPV

[3] = target: T2, Glucocorticoid receptor (Homo sapiens) (UniProt P04150); assay: Antagonist activity at human glucocorticoid receptor expressed in CHO-K1 cells harboring firefly luciferase gene assessed as inhibition of glucocorticoid receptor activity at 0.01 to 10000 nM after 20 hrs by One-Glo luciferase reporter gene assay relative to mifepristone; format: cell-based; set-up: scale not given: the % may be the effect or the level left
T2 sequence (whole entry): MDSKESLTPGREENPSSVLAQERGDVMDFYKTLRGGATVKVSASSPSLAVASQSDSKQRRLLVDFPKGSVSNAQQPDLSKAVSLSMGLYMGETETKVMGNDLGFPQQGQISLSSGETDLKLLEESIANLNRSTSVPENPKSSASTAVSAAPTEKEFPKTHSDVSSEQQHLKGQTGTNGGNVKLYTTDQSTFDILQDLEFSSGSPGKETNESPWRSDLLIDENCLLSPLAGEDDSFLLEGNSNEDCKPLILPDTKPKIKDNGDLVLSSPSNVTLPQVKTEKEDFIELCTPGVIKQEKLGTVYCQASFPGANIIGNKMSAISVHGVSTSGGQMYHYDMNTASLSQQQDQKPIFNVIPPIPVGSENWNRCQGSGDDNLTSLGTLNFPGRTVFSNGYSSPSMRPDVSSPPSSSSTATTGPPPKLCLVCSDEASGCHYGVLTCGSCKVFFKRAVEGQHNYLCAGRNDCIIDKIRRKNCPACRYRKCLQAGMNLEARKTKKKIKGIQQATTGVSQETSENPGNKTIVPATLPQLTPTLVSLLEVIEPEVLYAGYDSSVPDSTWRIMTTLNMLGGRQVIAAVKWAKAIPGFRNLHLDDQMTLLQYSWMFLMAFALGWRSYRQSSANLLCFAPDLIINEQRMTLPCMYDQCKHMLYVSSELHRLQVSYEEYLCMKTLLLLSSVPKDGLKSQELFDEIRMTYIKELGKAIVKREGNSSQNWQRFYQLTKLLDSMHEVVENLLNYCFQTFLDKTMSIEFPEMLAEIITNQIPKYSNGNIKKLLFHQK
Procedure, shortened: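 Cell-based luciferase reporter assays for GR, AR and PR, run in agonist and antagonist modes. Potency and Emax are averages of at least two determinations, reported with SD.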

[4] = Cmax in mini-pig at 5 mg/kg, po; format: ADME, organism-based, Sus scrofa domesticus; set-up: dose 5 mg/kg, route oral; conditions: in vivo
[5] = Oral bioavailability in mini-pig at 5 mg/kg; format: ADME, organism-based, Sus scrofa domesticus; conditions: in vivo
[6] = Toxicity in female rat assessed as effect on food consumption at 250 mg/kg/day, po administered once daily via gavage for 14 days; format: organism-based; conditions: in vivo, 336 h
[7] = Toxicity in female rat assessed as effect on uterine weight at 250 mg/kg/day, po administered once daily via gavage for 14 days; format: organism-based; conditions: in vivo, 336 h

In the case of `CC#C[C@]1(O)CC[C@H]2[C@@H]3CCC4=CC(=O)CC[C@]4(C)[C@H]3[C@@H](c3ccc(N(C)C)cc3)C[C@@]21C`, the Activity [1] is reported as “Non-Toxic”, the inhibition at 10 µM [2] is reported as 58% and the Activity [3] is reported as 100%. The Cmax [4] was 249 ng/mL, the bioavailability [5] was 35.9% and the Activity [6] was “Non-Toxic”. For the same compound, the Activity [7] was “Non-Toxic”.
